In ChEMBL document CHEMBL1152649, “Synthesis, cytotoxicity and human telomerase inhibition activities of a series of 1,2-heteroannelated anthraquinones and anthra[1,2-d]imidazole-6,11-dione homologues” (2009):
Active and inactive are the calls of the source. The rule behind the calls is not given here.

Experiments:
MCF7 [1] = experiment: Antiproliferative activity against human MCF7 cells assessed as cell growth at 10 uM; type: functional; details: read-out: Activity
Outline: (§1)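 NCI 60 cell line panel, single-dose screen (10^-5 M) run by the developmental therapeutics program protocol. Results are given as growth percent of treated cells relative to untreated control cells for each line.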

UACC-257 = experiment: Growth inhibition of human UACC257 cells; type: functional
Outline: (§2)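 Assayed in the NCI 60 human cancer cell line panel under the Developmental Therapeutics Program protocol. For each line, dose–response curves were plotted against log10 drug concentration. In the one-dose screen at 10^-5 M, growth was given as percent of untreated control cells, and mean graph midpoint values were averaged.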

TK-10 [2] = experiment: Growth inhibition of human TK10 cells; type: functional; outline: as §2
NCI-H226 = experiment: Growth inhibition of human NCI-H226 cells; type: functional
Outline: (§3)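 NCI 60 cancer cell line screen run per the Developmental Therapeutics Program protocol. Dose–response curves were plotted against log10 drug concentration for each cell line within its subpanel, and mean graph midpoint values were calculated.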

MDA-MB-468 = experiment: Antiproliferative activity against human MDA-MB-468 cells assessed as cell growth at 10 uM; type: functional; details: read-out: Activity; outline: as §1
MCF7 [3] = experiment: Growth inhibition of human MCF7 cells; type: functional; outline: as §3
NCI-H460 = experiment: Antiproliferative activity against human NCI-H460 cells assessed as cell growth at 10 uM; type: functional; details: read-out: Activity; outline: as §1
LOX IMVI [4] = experiment: Growth inhibition of human LOXIMVI cells; type: functional; outline: as §3
LOX IMVI [5] = experiment: Antiproliferative activity against human LOXIMVI cells assessed as cell growth at 10 uM; type: functional; details: read-out: Activity; outline: as §1
T47D = experiment: Growth inhibition of human T47D cells; type: functional; outline: as §2
MOLT-4 = experiment: Growth inhibition of human MOLT4 cells; type: functional; outline: as §3
HCC 2998 = experiment: Antiproliferative activity against human HCC2998 cells assessed as cell growth at 10 uM; type: functional; details: read-out: Activity; outline: as §1
SF-268 = experiment: Growth inhibition of human SF268 cells; type: functional; outline: as §2
[6] = molecular target: Telomerase reverse transcriptase (Homo sapiens) (UniProt O14746); experiment: Inhibition of telomerase in human H1299 cells up to 100 uM by TRAP assay; type: cell-based
Sequence of Telomerase reverse transcriptase (Homo sapiens) (O14746 whole entry): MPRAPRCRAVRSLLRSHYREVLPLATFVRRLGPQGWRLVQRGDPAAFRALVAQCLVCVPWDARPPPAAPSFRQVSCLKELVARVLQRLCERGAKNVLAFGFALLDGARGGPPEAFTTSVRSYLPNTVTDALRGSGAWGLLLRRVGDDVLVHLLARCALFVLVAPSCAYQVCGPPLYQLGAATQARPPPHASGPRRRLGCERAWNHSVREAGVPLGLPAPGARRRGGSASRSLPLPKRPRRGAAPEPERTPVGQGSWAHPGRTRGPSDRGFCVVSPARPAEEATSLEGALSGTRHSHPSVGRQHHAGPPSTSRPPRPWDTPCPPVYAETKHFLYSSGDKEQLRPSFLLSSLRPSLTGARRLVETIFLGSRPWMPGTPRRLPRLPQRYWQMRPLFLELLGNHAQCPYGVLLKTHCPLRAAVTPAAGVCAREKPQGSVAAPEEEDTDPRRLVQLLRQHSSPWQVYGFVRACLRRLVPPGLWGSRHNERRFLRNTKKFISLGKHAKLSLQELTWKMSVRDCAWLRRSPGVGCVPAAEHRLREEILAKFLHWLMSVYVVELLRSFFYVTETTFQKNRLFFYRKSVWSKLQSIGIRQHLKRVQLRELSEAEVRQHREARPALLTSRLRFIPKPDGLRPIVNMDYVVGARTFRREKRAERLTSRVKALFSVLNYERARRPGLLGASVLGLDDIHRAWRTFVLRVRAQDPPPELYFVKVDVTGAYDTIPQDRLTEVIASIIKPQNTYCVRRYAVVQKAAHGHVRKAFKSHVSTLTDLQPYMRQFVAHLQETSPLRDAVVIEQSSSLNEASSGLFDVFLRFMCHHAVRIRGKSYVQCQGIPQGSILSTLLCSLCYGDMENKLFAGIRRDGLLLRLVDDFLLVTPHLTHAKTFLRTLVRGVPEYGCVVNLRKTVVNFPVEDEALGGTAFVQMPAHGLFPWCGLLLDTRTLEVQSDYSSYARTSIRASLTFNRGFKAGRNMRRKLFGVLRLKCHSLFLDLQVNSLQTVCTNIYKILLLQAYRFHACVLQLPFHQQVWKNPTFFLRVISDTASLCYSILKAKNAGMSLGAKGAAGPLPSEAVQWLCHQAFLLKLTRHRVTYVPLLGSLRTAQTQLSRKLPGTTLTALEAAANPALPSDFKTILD
Outline: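 PCR-based telomeric repeat amplification protocol (TRAP). The telomerase source was total lysate of H1299 lung cancer cells, with protein measured against BSA standards. Controls were extract without inhibitor and RNase A-treated extract.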

SK-MEL-5 = experiment: Growth inhibition of human SK-MEL-5 cells; type: functional; outline: as §2
MDA-MB-231 = experiment: Antiproliferative activity against human MDA-MB-231 cells assessed as cell growth at 10 uM; type: functional; details: read-out: Activity; outline: as §1
A549 [7] = experiment: Growth inhibition of human A549 cells; type: functional; outline: as §3
OVCAR-8 [8] = experiment: Antiproliferative activity against human OVCAR8 cells assessed as cell growth at 10 uM; type: functional; details: read-out: Activity; outline: as §1
NCI-H322M = experiment: Antiproliferative activity against human NCI-H322M cells assessed as cell growth at 10 uM; type: functional; details: read-out: Activity; outline: as §1
OVCAR-8 [9] = experiment: Growth inhibition of human OVCAR8 cells; type: functional; outline: as §3
[10] = Antiproliferative activity against human RPMI8266 cells assessed as cell growth at 10 uM; type: functional; details: read-out: Activity; outline: as §1
BT-549 = experiment: Growth inhibition of human BT549 cells; type: functional; outline: as §3
A498 = experiment: Growth inhibition of human A498 cells; type: functional; outline: as §3
[11] = molecular target: Telomerase reverse transcriptase (Homo sapiens) (UniProt O14746); experiment: Inhibition of TERT in human H1299 cells assessed as residual transcriptional activity at 100 uM after 24 hrs by SEAP reporter gene assay; values are per cent of control
U-251 = experiment: Growth inhibition of human U251 cells; type: functional; outline: as §2
SF-539 = experiment: Growth inhibition of human SF539 cells; type: functional; outline: as §2
ACHN [12] = experiment: Antiproliferative activity against human ACHN cells assessed as cell growth at 10 uM; type: functional; details: read-out: Activity; outline: as §1
HOP-62 = experiment: Growth inhibition of human HOP62 cells; type: functional; outline: as §3
KM12 [13] = experiment: Growth inhibition of human KM12 cells; type: functional; outline: as §3
A549 [14] = experiment: Antiproliferative activity against human A549 cells assessed as cell growth at 10 uM; type: functional; details: read-out: Activity; outline: as §1
ACHN [15] = experiment: Growth inhibition of human ACHN cells; type: functional; outline: as §3
K562 = experiment: Growth inhibition of human K562 cells; type: functional; outline: as §3
PC-3 = experiment: Growth inhibition of human PC3 cells; type: functional; outline: as §2
UO-31 = experiment: Antiproliferative activity against human UO31 cells assessed as cell growth at 10 uM; type: functional; details: read-out: Activity
Outline: (§4)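 NCI 60 cell line panel, single dose (10^-5 M), run per the Developmental Therapeutics Program protocol (one dose mean graph). Each result is the growth percentage of treated cells relative to untreated control cells.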

SNB-75 = experiment: Growth inhibition of human SNB75 cells; type: functional; outline: as §2
HCT-15 = experiment: Growth inhibition of human HCT15 cells; type: functional; outline: as §3
TK-10 [16] = experiment: Antiproliferative activity against human TK10 cells assessed as cell growth at 10 uM; type: functional; details: read-out: Activity; outline: as §4
OVCAR-3 = experiment: Growth inhibition of human OVCAR-3 cells; type: functional; outline: as §3
HOP-92 = experiment: Growth inhibition of human HOP92 cells; type: functional; outline: as §3
OVCAR-5 = experiment: Growth inhibition of human OVCAR5 cells; type: functional; outline: as §3
KM12 [17] = experiment: Antiproliferative activity against human KM12 cells assessed as cell growth at 10 uM; type: functional; details: read-out: Activity; outline: as §1
[18] = read-out: LC50 (the source's name)

In the case of `O=C1c2ccccc2C(=O)c2c1ccc1nsnc21`, the growth at 10 µM (MCF7 [1]) is reported as -50.7%, the GI50 (UACC-257) is reported as 1.74 µM and the TGI (UACC-257) is reported as 3.51 µM. It also gave a CC50 (UACC-257; [18]) of 7.09 µM, a GI50 (TK-10 [2]) of 2.85 µM and a TGI (TK-10 [2]) of 10.9 µM. The CC50 (TK-10 [2]; [18]) was 50.4 µM, the GI50 (NCI-H226) was 4.48 µM and the TGI (NCI-H226) was 21.6 µM. For the same molecule, the CC50 (NCI-H226; [18]) was 63.7 µM, the growth at 10 µM (MDA-MB-468) was -73.2% and the GI50 (MCF7 [3]) was 1.53 µM. It also gave a TGI (MCF7 [3]) of 3.34 µM, a CC50 (MCF7 [3]; [18]) of 7.29 µM and a growth at 10 µM (NCI-H460) of 77.4%. It also gave a GI50 (LOX IMVI [4]) of 0.82 µM, a TGI (LOX IMVI [4]) of 2.13 µM and a CC50 (LOX IMVI [4]; [18]) of 4.86 µM. It also gave a growth at 10 µM (LOX IMVI [5]) of -50.6%, a GI50 (T47D) of 1.39 µM and an LC50 (T47D) of 8.27 µM. It also gave a TGI (T47D) of 3.39 µM, a GI50 (MOLT-4) of 0.49 µM and a TGI (MOLT-4) of 1.84 µM. For the same molecule, the CC50 (MOLT-4; [18]) was 4.71 µM, the growth at 10 µM (HCC 2998) was -0.74% and the GI50 (SF-268) was 2.17 µM. For the same molecule, the TGI (SF-268) was 5.77 µM, the CC50 (SF-268; [18]) was 27.7 µM and the inhibition [6] was “inactive”. The GI50 (SK-MEL-5) was 1.58 µM, the TGI (SK-MEL-5) was 2.92 µM and the CC50 (SK-MEL-5; [18]) was 5.41 µM. It also gave a growth at 10 µM (MDA-MB-231) of -17.3%, a GI50 (A549 [7]) of 14.7 µM and a TGI (A549 [7]) of 36.6 µM. The CC50 (A549 [7]; [18]) was 91 µM, the growth at 10 µM (OVCAR-8 [8]) was -10.1% and the growth at 10 µM (NCI-H322M) was 126%. It also gave a GI50 (OVCAR-8 [9]) of 1.66 µM, a TGI (OVCAR-8 [9]) of 4.68 µM and a CC50 (OVCAR-8 [9]; [18]) of 59.8 µM. It also gave a growth at 10 µM [10] of -28%, a GI50 (BT-549) of 1.63 µM and an LC50 (BT-549) of 6.01 µM. The TGI (BT-549) was 3.13 µM, the GI50 (A498) was 12.4 µM and the TGI (A498) was 25.4 µM. For the same molecule, the CC50 (A498; [18]) was 52 µM, the residual activity [11] was 9% and the GI50 (U-251) was 1.61 µM. It also gave a TGI (U-251) of 2.96 µM, a CC50 (U-251; [18]) of 5.44 µM and a GI50 (SF-539) of 1.46 µM. It also gave a TGI (SF-539) of 2.94 µM, a CC50 (SF-539; [18]) of 5.91 µM and a growth at 10 µM (ACHN [12]) of -94.3%. The GI50 (HOP-62) was 1.28 µM, the TGI (HOP-62) was 3.31 µM and the CC50 (HOP-62; [18]) was 8.53 µM. The GI50 (KM12 [13]) was 1.96 µM, the TGI (KM12 [13]) was 5.54 µM and the CC50 (KM12 [13]; [18]) was 59.7 µM. It also gave a growth at 10 µM (A549 [14]) of 104%, a GI50 (ACHN [15]) of 1.46 µM and a TGI (ACHN [15]) of 2.77 µM. For the same molecule, the CC50 (ACHN [15]; [18]) was 5.27 µM, the GI50 (K562) was 1.92 µM and the LC50 (K562) was 41.2 µM. For the same molecule, the TGI (K562) was 15.9 µM, the GI50 (PC-3) was 3.23 µM and the TGI (PC-3) was over 100 µM. For the same molecule, the CC50 (PC-3; [18]) was over 100 µM, the growth at 10 µM (UO-31) was -79.3% and the GI50 (SNB-75) was 2.03 µM. The TGI (SNB-75) was 5.2 µM, the CC50 (SNB-75; [18]) was 18.6 µM and the GI50 (HCT-15) was 1.71 µM. It also gave a TGI (HCT-15) of 3.72 µM, a CC50 (HCT-15; [18]) of 8.12 µM and a growth at 10 µM (TK-10 [16]) of 97%. For the same molecule, the GI50 (OVCAR-3) was 0.55 µM, the TGI (OVCAR-3) was 2.46 µM and the CC50 (OVCAR-3; [18]) was 11.1 µM. For the same molecule, the GI50 (HOP-92) was 2.52 µM, the TGI (HOP-92) was 6.64 µM and the CC50 (HOP-92; [18]) was over 100 µM. For the same molecule, the GI50 (OVCAR-5) was 1.91 µM, the TGI (OVCAR-5) was 4.11 µM and the CC50 (OVCAR-5; [18]) was 8.84 µM. The growth at 10 µM (KM12 [17]) was 98.6%.
